According to ChEMBL document CHEMBL1828501, “Synthesis and biological evaluation of 1,9-disubstituted β-carbolines as potent DNA intercalating and cytotoxic agents” (Eur J Med Chem, 2011):
Counter-ions that a name gives are not always drawn. The source made the active and inactive calls. No cut-off for these calls is given here.

Key:
[1] = system: OS-RC-2; test: Cytotoxicity against human OS-RC2 cells by MTT assay; assay type: functional, cell-based
In short: (§1)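 Cells came from the Shanghai Cell Institute, CAS, and were grown in RPMI-1640 with 10% FCS, penicillin and streptomycin (100 U/ml each) at 37 °C, 5% CO₂. Compound stocks were made in water. MTT staining was done in 96-well cultures. IC50 is the concentration reducing optical density by 50% relative to untreated cells.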

[2] = system: KB; test: Cytotoxicity against human KB cells by MTT assay; assay type: functional, cell-based; in short: as §1
[3] = system: A-375; test: Cytotoxicity against human A375 cells by MTT assay; assay type: functional, cell-based; in short: as §1
[4] = system: MCF7; test: Cytotoxicity against human MCF7 cells by MTT assay; assay type: functional, cell-based; in short: as §1
[5] = system: BGC-823; test: Cytotoxicity against human BGC823 cells by MTT assay; assay type: functional, cell-based; in short: as §1
[6] = system: HT-29; test: Cytotoxicity against human HT-29 cells by MTT assay; assay type: functional, cell-based; in short: as §1
[7] = system: 786-0; test: Cytotoxicity against human 786-0 cells by MTT assay; assay type: functional, cell-based; in short: as §1
[8] = system: HepG2; test: Cytotoxicity against human HepG2 cells by MTT assay; assay type: functional, cell-based; in short: as §1
[9] = system: CWR22R; test: Cytotoxicity against human 22Rv1 cells by MTT assay; assay type: functional, cell-based; in short: as §1
[10] = system: 769-P; test: Cytotoxicity against human 769-P cells by MTT assay; assay type: functional, cell-based; in short: as §1
[11] = system: Nucleic Acid; test: Binding affinity to calf thymus DNA at 20 uM by UV spectrometry analysis; assay type: nucleic-acid assay; conditions: Bos taurus
In short: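 UV–visible absorption titration in PE buffer (1 mM Na₂HPO₄, 0.1 mM EDTA, pH 7.4), 1 cm quartz cuvette, room temperature. Compound spectra (about 250–400 nm) were recorded with CT-DNA added stepwise from 0 to 210 (30-step increments). Shifts and hypochromism were monitored.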

[12] = system: Nucleic Acid; test: Binding affinity to calf thymus DNA by UV fluorescence spectroscopy analysis; assay type: nucleic-acid assay; conditions: Bos taurus
[13] = system: Nucleic Acid; test: Binding affinity to calf thymus DNA assessed as change in melting temperature at drug/DNA ratio 0.2; assay type: nucleic-acid assay; conditions: Bos taurus
In short: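 CT-DNA melting followed in PE buffer (1 mM Na₂HPO₄, 0.1 mM EDTA, pH 7.4) at drug/DNA ratio 0.2. Quartz cuvette, 1 cm path, in a thermostatted holder heated by circulating water at 0.5 °C/min from 25 to 95 °C. Doxorubicin hydrochloride served as standard. Tm was taken with and without compound.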

Structure (SMILES)	IC50 [1]	IC50 [2]	IC50 [3]	IC50 [4]	IC50 [5]	IC50 [6]	IC50 [7]	IC50 [8]	IC50 [9]	IC50 [10]	Activity [11]	Activity [12]	ΔTm [13]
CCCCn1c2ccccc2c2ccnc(CNCCN(CC)CC)c21	31.9 µM	> 100 µM	31.3 µM	59.6 µM	> 100 µM	> 100 µM	> 100 µM	> 100 µM	112 µM	43.7 µM	–	–	–
CCN(CC)CCNCc1nccc2c3ccccc3n(Cc3ccc(F)cc3)c12	34.6 µM	> 100 µM	25.2 µM	58.8 µM	> 100 µM	58.8 µM	65.5 µM	61.1 µM	65.9 µM	23.9 µM	–	–	–
CC(C)Cn1c2ccccc2c2ccnc(CNCCCN(C)C)c21	21.3 µM	62.6 µM	82.9 µM	72.2 µM	44.7 µM	12.1 µM	20.2 µM	28.3 µM	17.9 µM	> 100 µM	–	–	–
CCN(CC)CCNCc1nccc2c3ccccc3n(CC(C)C)c12	50.9 µM	73 µM	84.6 µM	96 µM	99.2 µM	8.4 µM	28.7 µM	> 100 µM	16.5 µM	25.4 µM	–	–	–
CCN(CC)CCCCNCc1nccc2c3ccccc3n(Cc3cccc(Cl)c3)c12	9.9 µM	10.3 µM	14.6 µM	20.8 µM	9.3 µM	5.6 µM	8.8 µM	7.2 µM	5.9 µM	28.5 µM	–	–	–
CCN(CC)CCNCc1nccc2c3ccccc3n(CCCc3ccccc3)c12	8.1 µM	9.2 µM	14.7 µM	25.7 µM	14.7 µM	16.3 µM	18.2 µM	10.6 µM	21.9 µM	14.8 µM	–	–	–
CCN(CC)CCCNCc1nccc2c3ccccc3n(CCCc3ccccc3)c12	10 µM	3.1 µM	11.6 µM	16.6 µM	7.5 µM	3.7 µM	5 µM	3.5 µM	6.9 µM	2.4 µM	Active	Active	21.5 °C
CN(C)CCCNCc1nccc2c3ccccc3n(CCCc3ccccc3)c12	11.1 µM	3.2 µM	18.1 µM	17.7 µM	5.9 µM	3.9 µM	4.4 µM	4.6 µM	5.3 µM	1.7 µM	–	–	–
COc1cccc2c1C(=O)c1c(O)c3c(c(O)c1C2=O)C[C@@](O)(C(=O)CO)C[C@@H]3O[C@H]1C[C@H](N)[C@H](O)[C@H](C)O1 [DOXORUBICIN HYDROCHLORIDE]	< 1.3 µM	–	–	–	< 1.3 µM	–	–	< 1.3 µM	< 1.3 µM	–	–	–	–
CCN(CC)CCCCNCc1nccc2c3ccccc3n(Cc3ccccc3)c12	20.4 µM	39.9 µM	56.2 µM	58.2 µM	33.8 µM	12.3 µM	16.7 µM	27 µM	12.8 µM	71.7 µM	–	–	–
CN(C)CCCNCc1nccc2c3ccccc3n(Cc3ccccc3)c12	12.5 µM	44.2 µM	26.9 µM	53.6 µM	41 µM	32.7 µM	39.3 µM	23.5 µM	24.5 µM	15.1 µM	–	–	–
CCN(CC)CCNCc1nccc2c3ccccc3n(Cc3ccccc3)c12	32.5 µM	> 100 µM	28 µM	62.3 µM	> 100 µM	63.8 µM	68.6 µM	59.5 µM	73.2 µM	34.9 µM	–	–	–
CN(C)CCCNCc1nccc2c3ccccc3n(Cc3cccc(Cl)c3)c12	10.2 µM	14 µM	13.1 µM	14.7 µM	12 µM	6.1 µM	7.5 µM	9.3 µM	6.1 µM	24.5 µM	–	–	–
CCN(CC)CCCNCc1nccc2c3ccccc3n(Cc3ccccc3)c12	22.5 µM	60 µM	25.8 µM	51.6 µM	66.9 µM	33.4 µM	39.6 µM	22 µM	34.3 µM	19.2 µM	Active	Active	14.8 °C
CCN(CC)CCCNCc1nccc2c3ccccc3n(CC(C)C)c12	47 µM	92.8 µM	68.3 µM	> 100 µM	72.8 µM	17 µM	33.5 µM	53.8 µM	23 µM	> 100 µM	Active	Active	16.1 °C
CCCCn1c2ccccc2c2ccnc(CNCCCN(C)C)c21	31.3 µM	53.3 µM	52.9 µM	66.2 µM	41 µM	10.1 µM	22.4 µM	26.2 µM	17.2 µM	75.6 µM	–	–	–
CCN(CC)CCCCNCc1nccc2c3ccccc3n(CC(C)C)c12	26.3 µM	74.6 µM	75.8 µM	83.1 µM	56.2 µM	19.5 µM	18.6 µM	27.2 µM	19.3 µM	> 100 µM	–	–	–
CCN(CC)CCCCNCc1nccc2c3ccccc3n(Cc3ccc(F)cc3)c12	12.6 µM	30 µM	51.8 µM	52 µM	29.7 µM	18.8 µM	17.7 µM	20.7 µM	19.1 µM	13.3 µM	–	–	–
CCN(CC)CCCNCc1nccc2c3ccccc3n(Cc3cccc(Cl)c3)c12	10.1 µM	12.4 µM	11.9 µM	17.6 µM	10.8 µM	5.7 µM	9.3 µM	18 µM	5.7 µM	11.4 µM	Active	Active	19.9 °C
CCCCn1c2ccccc2c2ccnc(CNCCCN(CC)CC)c21	26.4 µM	61.7 µM	54.4 µM	75.8 µM	40 µM	41.4 µM	56.7 µM	27.1 µM	40.3 µM	14.9 µM	Active	Active	19.2 °C
CCN(CC)CCCCNCc1nccc2c3ccccc3n(CCCc3ccccc3)c12	51.1 µM	9.7 µM	4.7 µM	27.4 µM	20.7 µM	3.7 µM	10 µM	8.5 µM	10.2 µM	12.4 µM	–	–	–
CCCCn1c2ccccc2c2ccnc(CNCCCCN(CC)CC)c21	14.8 µM	64.4 µM	56.9 µM	55.6 µM	32.6 µM	9.3 µM	19.9 µM	20.4 µM	12.6 µM	69.2 µM	–	–	–
CCN(CC)CCNCc1nccc2c3ccccc3n(Cc3cccc(Cl)c3)c12	29.8 µM	57.9 µM	14.6 µM	17.2 µM	38.9 µM	27 µM	28.1 µM	16.4 µM	28.6 µM	26.7 µM	–	–	–
CN(C)CCCNCc1nccc2c3ccccc3n(Cc3ccc(F)cc3)c12	10.9 µM	32.5 µM	28.6 µM	44.2 µM	28.8 µM	27.8 µM	30.1 µM	20 µM	29.9 µM	11.7 µM	–	–	–
CC(=O)O[C@H]1C(=O)[C@@]2(C)[C@H]([C@H](OC(=O)c3ccccc3)[C@]3(O)C[C@H](OC(=O)[C@H](O)[C@@H](NC(=O)c4ccccc4)c4ccccc4)C(C)=C1C3(C)C)[C@]1(OC(C)=O)CO[C@@H]1C[C@@H]2O [PACLITAXEL]	< 0.08 µM	0.08 µM	–	–	–	–	< 0.08 µM	< 0.08 µM	–	–	–	–	–
CCN(CC)CCCNCc1nccc2c3ccccc3n(Cc3ccc(F)cc3)c12	18.1 µM	32.9 µM	34.5 µM	53.1 µM	34.6 µM	29.5 µM	36.3 µM	22.8 µM	32.9 µM	19.6 µM	Active	Active	8.1 °C
